Assay results pooled from the literature.
Compare with care: the assays were run in different laboratories.
Observed: enzyme activity
ABL1: Tyrosine-protein kinase ABL1 (ABL1, Homo sapiens, UniProt P00519)

COc1cc(Cl)c(C(=O)N[C@@H](CN[C@H]2CC[C@@H](N)CC2)Cc2ccc(C#N)cc2)cc1-c1ccc(CN[C@H](C)c2ccc(C)cc2)o1 — remaining activity (ABL1; inhibitor; 1 µM): 96%
COc1cc(Nc2cnc(C#N)c(O[C@H](C)CN(C)C)n2)ncc1-c1cnn(C)c1 — remaining activity (ABL1; inhibitor, radiometric; 1 µM): 83%
CC(C)(C)c1nc(-c2cccc(NS(=O)(=O)c3c(F)cccc3F)c2F)c(-c2ccnc(N)n2)s1 — remaining activity (ABL1; inhibitor, radiometric; 1 µM): 94%
CCCOc1ccc(OC)c(F)c1C(=O)c1ccc(C(=O)N[C@@H]2CNC[C@H]2NC(=O)c2ccc3[nH]ncc3c2)cc1 — remaining activity (Tyrosine-protein kinase ABL1 (ABL1, Homo sapiens, UniProt P00519, Q252H); inhibitor; 10 µM): 76%
O=C(Nc1cnn(-c2csc(C(=O)NC3COC3)c2)c1)Nc1ccccc1Cl — remaining activity (ABL1; inhibitor; 5 µM): 83.4%
Cc1cnc(NC2CCOCC2)nc1-n1cnc(C(=O)NC(CN)c2cc(F)cc(Cl)c2)c1 (centres unmarked) — remaining activity (ABL1; inhibitor, radiometric; 1 µM): 103%
Cc1ccc(NC(=O)c2ccc(C)c(C(F)(F)F)c2)cc1C#Cc1nn(C2CCC(O)CC2)c2ncnc(N)c12 (centres unmarked) — remaining activity (Tyrosine-protein kinase ABL1 (ABL1, Homo sapiens, UniProt P00519, M351T); 10 µM): 0%
Cc1[nH]c(/C=C2\C(=O)Nc3ccc(F)cc32)c(C)c1C(=O)N[C@H]1CCN(C(=O)N(C)C)C1 — remaining activity (ABL1; inhibitor; 0.1 µM): 104%
